Calls of active or inactive are those of the source. The rule behind the calls is not given here.
Assays:
MCF7 [1] = test: Cytotoxicity against human MCF7 cells at 100 uM after 3 days by coulter counter method; assay type: cell-based; conditions: mcf7, 72 h
How it was run: (§1)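 Cells seeded at 10,000 cells per cm2; after 16 h, fresh medium with test compound added. Cells trypsinized and counted with a Coulter counter on day 4 (BAEC, HeLa, MCF-7) or day 7 (HMEC-1). Cytotoxicity (cell death) was judged after 3 days in culture. HMEC-1 grown in EGM-2 with supplements and growth factors.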

[2] = Cytotoxicity against human HMEC1 cells at 100 uM after 3 days by coulter counter method; assay type: cell-based; conditions: hmec-1, 72 h; how it was run: as §1
HeLa [3] = test: Cytotoxicity against human HeLa cells at 30 uM after 3 days by coulter counter method; assay type: cell-based; conditions: 72 h; how it was run: as §1
Gallus gallus [4] = species: Gallus gallus; test: Antiangiogenic activity in chicken embryo chorioallantoic membrane model assessed as degradation of immature existing blood vessels at 40 to 250 nmol/disc after 3 days; assay type: functional, tissue-based
HMEC-1 [5] = test: Antiangiogenic activity in human HMEC1 cells assessed as inhibition of tube formation at 10 uM after 4 to 6 hrs by matrigel assay; assay type: functional, cell-based
How it was run: (§2)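 HMEC-1 (60,000 cells) seeded on matrigel (10 mg/mL) after 30 min gelling at 37 °C, in DMEM containing test compound; after 4–6 h cells photographed and tubes scored 0 (none) to 3 (maximal, like untreated control). Mean ± SD of 2–4 independent experiments; Student t test, p < 0.05 significant.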

Gallus gallus [6] = species: Gallus gallus; test: Antiangiogenic activity in chicken embryo chorioallantoic membrane model assessed as destruction of vessels with bleeding at 20 nmol/disc after 3 days; assay type: functional, tissue-based
[7] = Antiproliferative activity against bovine BAEC cells after 4 days by coulter counter method; assay type: functional, cell-based; conditions: Bos taurus, 96 h
HeLa [8] = test: Cytotoxicity against human HeLa cells at 100 uM after 3 days by coulter counter method; assay type: cell-based; conditions: 72 h; how it was run: as §1
MAEC [9] = test: Antimigratory activity against mouse MAEC cell migration after 5 hrs by wound closure assay; assay type: functional, cell-based
How it was run: (§3)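 Confluent MAEC monolayers wounded with a 1.0-mm wide micropipette tip, then incubated in fresh medium with test compound. Wounds photographed after 5 h and width calculated from digital images. Mean ± SD of 2–4 independent experiments; Student t test, p < 0.05 significant.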

HMEC-1 [10] = test: Antiangiogenic activity in human HMEC1 cells assessed as inhibition of tube formation at 30 uM after 4 to 6 hrs by matrigel assay; assay type: functional, cell-based; how it was run: as §2
MCF7 [11] = test: Cytotoxicity against human MCF7 cells at 30 uM after 3 days by coulter counter method; assay type: cell-based; conditions: mcf7, 72 h; how it was run: as §1
[12] = Antimigratory activity against mouse MAEC cell migration at 10 uM after 5 hrs by wound closure assay; assay type: functional; how it was run: as §3
MCF7 [13] = test: Antiproliferative activity against human MCF7 cells after 4 days by coulter counter method; assay type: functional, cell-based; conditions: MCF7, 96 h
[14] = Antimigratory activity against mouse MAEC cell migration at 3 uM after 5 hrs by wound closure assay; assay type: functional; how it was run: as §3
[15] = Cytotoxicity against human HMEC1 cells at 30 uM after 3 days by coulter counter method; assay type: cell-based; conditions: hmec-1, 72 h; how it was run: as §1
Gallus gallus [16] = species: Gallus gallus; test: Antiangiogenic activity in chicken embryo chorioallantoic membrane model at 250 nmol/disc after 3 days; assay type: functional, tissue-based
[17] = Cytotoxicity against bovine BAEC cells at 100 uM after 3 days by coulter counter method; assay type: cell-based, Bos taurus; conditions: cattle, 72 h; how it was run: as §1
HeLa [18] = test: Antiproliferative activity against human HeLa cells after 4 days by coulter counter method; assay type: functional, cell-based; conditions: 96 h
[19] = Antiproliferative activity against human HMEC1 cells after 7 days by coulter counter method; assay type: functional, cell-based; conditions: HMEC-1, 168 h
[20] = Cytotoxicity against bovine BAEC cells at 30 uM after 3 days by coulter counter method; assay type: cell-based, Bos taurus; conditions: cattle, 72 h; how it was run: as §1
MAEC [21] = test: (§4) Antimigratory activity against mouse MAEC cell migration at 30 uM after 5 hrs by wound closure assay; assay type: functional; how it was run: as §3
Prothrombin = Prothrombin (Homo sapiens, UniProt P00734); test: Inhibition of thrombin
Gallus gallus [22] = species: Gallus gallus; test: Antiangiogenic activity in chicken embryo chorioallantoic membrane model assessed as inhibition of chorioallantoic membrane vascularization at 100 to 250 nmol/disc after 3 days; assay type: functional, tissue-based
HMEC-1 [23] = test: Antiangiogenic activity in human HMEC1 cells assessed as inhibition of tube formation after 4 to 6 hrs by matrigel assay; assay type: functional, cell-based; how it was run: as §2
Gallus gallus [24] = species: Gallus gallus; test: Antiangiogenic activity in chicken embryo chorioallantoic membrane model assessed as inhibition of pre-existing mature vessel at 100 to 250 nmol/disc after 3 days; assay type: functional, tissue-based
[25] = as §4; assay type: functional; how it was run: as §3

Compound	Activity (MCF7 [1])	Activity [2]	IC50 [7] [µM]	Activity (HeLa [8])	inhibition (MAEC [9])	inhibition at 10 µM [12] [%]	IC50 (MCF7 [13]) [µM]	inhibition (Gallus gallus [16])	Activity [17]	IC50 (HeLa [18]) [µM]	IC50 [19] [µM]	other results
CCOC(=O)CN(Cc1cc(F)cc(F)c1)c1ccc2c(c1)N(C)CC(C)(COc1ccc(C(=N)N)cc1)O2 (configuration not stated)	Toxic	Toxic	4	Toxic	Dose-dependent effect	50	4.5	Active	Toxic	4.5	6.7	Activity (HeLa [3]): Toxic; Activity (Gallus gallus [4]): Active; inhibition (HMEC-1 [5]): inactive; Activity (Gallus gallus [6]): Active; inhibition (HMEC-1 [10]): Active; Activity (MCF7 [11]): Toxic; inhibition at 3 µM [14]: > 40%; Activity [15]: Toxic; Activity [20]: Toxic; inhibition (MAEC [21]): Active
CCOC(=O)C(=O)N(Cc1ccccc1)c1ccc2c(c1)OC(COc1ccc(C(=N)N)cc1)CO2 (configuration not stated)	Non-toxic	Non-toxic	8.5	Non-toxic	Dose-dependent effect	> 40	8.7	Active	Non-toxic	8	22	Ki (Prothrombin): 0.178 µM; inhibition (Gallus gallus [22]): Active; inhibition (HMEC-1 [23]): Dose-dependent effect; Activity (Gallus gallus [24]): inactive; inhibition at 30 µM [25]: > 80%
